Measured values taken from ChEMBL document CHEMBL3870359, “Design and Synthesis of Novel Meta-Linked Phenylglycine Macrocyclic FVIIa Inhibitors” (ACS Med Chem Lett, 2017).

What was measured:
[1] = Anticoagulant activity in factor 7 deficient human plasma assessed as concentration required for prolongation of prothrombin time; type: functional
Outline: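 Clotting (prothrombin time) assay in FVII-deficient human plasma. Read-out is the compound concentration that prolongs clotting time 2-fold (EC2X, μM).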

[2] = Permeability of the compound at pH 5.5 by PAMPA; type: ADME; details: read-out: permeability
[3] = Half life in human liver microsomes; type: ADME
[4] = molecular target: T1, Coagulation factor VII/tissue factor (Homo sapiens, UniProt P08709); assay: Inhibition of recombinant human factor-7a/TF using S2288 as substrate measured after 60 mins at 37 degC; type: protein-complex assay
T1 sequence (P08709 61-212 limits assumed): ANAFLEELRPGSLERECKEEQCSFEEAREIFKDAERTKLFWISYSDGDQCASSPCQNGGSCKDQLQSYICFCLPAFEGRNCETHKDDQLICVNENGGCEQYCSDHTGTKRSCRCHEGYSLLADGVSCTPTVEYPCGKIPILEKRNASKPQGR
T1 sequence (P08709 213-466 limits assumed): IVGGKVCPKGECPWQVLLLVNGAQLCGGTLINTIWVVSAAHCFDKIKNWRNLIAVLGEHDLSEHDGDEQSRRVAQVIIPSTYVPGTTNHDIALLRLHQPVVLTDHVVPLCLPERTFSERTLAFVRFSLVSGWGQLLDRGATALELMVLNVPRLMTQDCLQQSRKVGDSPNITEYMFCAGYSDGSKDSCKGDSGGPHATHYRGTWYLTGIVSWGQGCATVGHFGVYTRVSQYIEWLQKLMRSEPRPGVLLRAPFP
T1 sequence (P13726 33-295 partner limits assumed): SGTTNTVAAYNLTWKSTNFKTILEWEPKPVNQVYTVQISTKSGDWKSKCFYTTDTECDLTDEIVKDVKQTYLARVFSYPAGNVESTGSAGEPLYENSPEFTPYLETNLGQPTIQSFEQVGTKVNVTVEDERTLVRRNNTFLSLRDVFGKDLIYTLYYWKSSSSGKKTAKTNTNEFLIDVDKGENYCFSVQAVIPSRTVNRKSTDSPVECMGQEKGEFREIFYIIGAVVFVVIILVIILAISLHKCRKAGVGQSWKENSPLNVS
Outline: (§1)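 Ki determined against recombinant human TF/FVIIa enzyme, each value averaged from two experiments. The assay was first run at 25 °C and later moved to 37 °C to better approximate physiological conditions.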

[5] = Permeability of the compound at pH 7.4 by PAMPA; type: ADME; details: read-out: permeability
[6] = Half life in rat liver microsomes; type: ADME
Kallikrein-1 = Kallikrein-1 (Homo sapiens, UniProt P06870); assay: Inhibition of tissue Kallikrein-1 (unknown origin)
Kallikrein-1, sequence (P06870 whole entry): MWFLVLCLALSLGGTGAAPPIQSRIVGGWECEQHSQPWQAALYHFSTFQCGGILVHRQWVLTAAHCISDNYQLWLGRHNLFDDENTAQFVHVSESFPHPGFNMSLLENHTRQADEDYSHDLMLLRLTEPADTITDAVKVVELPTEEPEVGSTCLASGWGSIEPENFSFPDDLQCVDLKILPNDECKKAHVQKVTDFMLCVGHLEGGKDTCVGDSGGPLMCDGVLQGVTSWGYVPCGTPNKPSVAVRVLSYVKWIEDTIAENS

[7] = molecular target: Vitamin K-dependent protein C (Homo sapiens, UniProt P04070); assay: Inhibition of activated protein C (unknown origin)
Vitamin K-dependent protein C, sequence (P04070 43-197 limits assumed): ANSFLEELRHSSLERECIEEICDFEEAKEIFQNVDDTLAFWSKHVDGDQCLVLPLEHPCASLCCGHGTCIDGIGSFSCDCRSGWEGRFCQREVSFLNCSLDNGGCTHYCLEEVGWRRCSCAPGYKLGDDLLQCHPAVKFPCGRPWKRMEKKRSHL
Vitamin K-dependent protein C, sequence (P04070 212-461 limits assumed): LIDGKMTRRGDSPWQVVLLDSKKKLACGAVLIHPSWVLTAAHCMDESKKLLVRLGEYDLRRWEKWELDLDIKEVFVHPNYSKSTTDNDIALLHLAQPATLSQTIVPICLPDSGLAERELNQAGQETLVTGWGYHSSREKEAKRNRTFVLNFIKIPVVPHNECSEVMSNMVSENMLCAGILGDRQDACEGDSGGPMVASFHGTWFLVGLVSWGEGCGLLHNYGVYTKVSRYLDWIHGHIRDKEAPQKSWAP

[8] = molecular target: T1, Coagulation factor VII/tissue factor; assay: Inhibition of recombinant human factor-7a/TF using S2288 as substrate measured after 60 mins at 25 degC; type: protein-complex assay; outline: as §1
[9] = Oral bioavailability in rat; type: ADME, organism-based; details: in vivo

SMILES	2PT [1] [µM]	half-life [3] [min]	Ki [4] [nM]	half-life [6] [min]	Ki [8] [nM]	also measured
COc1ccc2cc1CCC(=O)Nc1ccc(S(=O)(=O)C3CC3)c(c1)CN(C)C(=O)[C@@H]2Nc1ccc2c(N)ncc(F)c2c1	11	14	18	16	–	Papp [2]: 35 ×10⁻⁶ cm/s; Papp [5]: 54 ×10⁻⁶ cm/s
CN1Cc2cc(ccc2S(=O)(=O)C2CC2)NC(=O)CCc2cc(ccc2OCC(F)F)[C@@H](Nc2ccc3c(N)ncc(F)c3c2)C1=O	15	32	27	64	–	Papp [2]: 8.8 ×10⁻⁶ cm/s; Ki (Kallikrein-1): 140 nM; Ki [7]: 1200 nM
C[C@@H]1CC(=O)Nc2ccc(S(=O)(=O)C3CC3)c(c2)CN(C)C(=O)[C@H](Nc2ccc3c(N)ncc(F)c3c2)c2ccc(OCC(F)F)c1c2	3.5	31	0.24	39	–	Ki (Kallikrein-1): 9.4 nM; Ki [7]: 39 nM
CN1Cc2cc(ccc2S(=O)(=O)C2CC2)NC(=O)CCc2cccc(c2)[C@@H](Nc2ccc3c(N)nccc3c2)C1=O	–	–	58	–	< 5	–
COc1c(F)cc2cc1CCC(=O)Nc1ccc(S(=O)(=O)C3CC3)c(c1)CN(C)C(=O)[C@@H]2Nc1ccc2c(N)ncc(F)c2c1	41	14	410	8	–	–
CN1Cc2cc(ccc2S(=O)(=O)C2CC2)NC(=O)CCc2cc(ccc2F)[C@@H](Nc2ccc3c(N)ncc(F)c3c2)C1=O	26	–	210	–	–	–
CN1CCc2cccc(c2)[C@@H](Nc2ccc3c(N)nccc3c2)C(=O)N(C)Cc2cc(ccc2S(=O)(=O)C2CC2)NC1=O	–	–	6.3	–	–	–
CN1Cc2cc(ccc2S(=O)(=O)C2CC2)NC(=O)CCc2cc(ccc2OCC2CC2)[C@@H](Nc2ccc3c(N)ncc(F)c3c2)C1=O	29	23	26	23	–	–
COc1cc2cc(c1)[C@@H](Nc1ccc3c(N)ncc(F)c3c1)C(=O)N(C)Cc1cc(ccc1S(=O)(=O)C1CC1)NC(=O)CC2	14	15	290	46	–	Papp [2]: 1.5 ×10⁻⁶ cm/s; Papp [5]: 29 ×10⁻⁶ cm/s
CN1Cc2cc(ccc2S(=O)(=O)C2CC2)NC(=O)CCc2cc(ccc2C2CC2)[C@@H](Nc2ccc3c(N)ncc(F)c3c2)C1=O	26	26	77	5	–	–
CN1Cc2cc(ccc2S(=O)(=O)C2CC2)NC(=O)CCc2cccc(c2)[C@@H](Nc2ccc3c(N)ncc(F)c3c2)C1=O	10	13	260	33	–	Papp [2]: 6.7 ×10⁻⁶ cm/s; Papp [5]: 12 ×10⁻⁶ cm/s; bioavailability [9]: 3.7%
CN1Cc2cc(ccc2S(=O)(=O)C2CC2)NC(=O)NCCc2cccc(c2)[C@@H](Nc2ccc3c(N)ncc(F)c3c2)C1=O	–	–	–	–	17	–
CN1CCc2cccc(c2)[C@@H](Nc2ccc3c(N)ncc(F)c3c2)C(=O)N(C)Cc2cc(ccc2S(=O)(=O)C2CC2)NC1=O	–	5	200	6	14	Papp [5]: 22 ×10⁻⁶ cm/s; F ([9]; BLD = below limit of detection): Bld
CN1Cc2cc(ccc2S(=O)(=O)C2CC2)NC(=O)OCc2cccc(c2)[C@@H](Nc2ccc3c(N)nccc3c2)C1=O	–	–	–	–	260	–
COc1ccc2cc1[C@@H](C)CN(C)C(=O)Nc1ccc(S(=O)(=O)C3CC3)c(c1)CN(C)C(=O)[C@@H]2Nc1ccc2c(N)ncc(F)c2c1	–	4	3.8	4	< 5	–
C[C@H]1CC(=O)Nc2ccc(S(=O)(=O)C3CC3)c(c2)CN(C)C(=O)[C@H](Nc2ccc3c(N)ncc(F)c3c2)c2ccc(OCC(F)F)c1c2	23	14	67	74	–	Ki (Kallikrein-1): 23 nM; Ki [7]: 5700 nM
CN1Cc2cc(ccc2S(=O)(=O)C2CC2)NC(=O)N(Cc2ccccc2)CCc2cccc(c2)[C@@H](Nc2ccc3c(N)ncc(F)c3c2)C1=O	–	–	–	–	80	–
CN1Cc2cc(ccc2S(=O)(=O)C2CC2)NC(=O)CCc2cc(ccc2O)[C@@H](Nc2ccc3c(N)ncc(F)c3c2)C1=O	14	–	92	–	–	–
COc1ccc2cc1[C@H](C)CN(C)C(=O)Nc1ccc(S(=O)(=O)C3CC3)c(c1)CN(C)C(=O)C2Nc1ccc2c(N)nccc2c1 (mixture of isomers)	–	6	–	6	47	–
CN1Cc2cc(ccc2S(=O)(=O)C2CC2)NC(=O)N(CC2CCC2)CCc2cccc(c2)C(Nc2ccc3c(N)ncc(F)c3c2)C1=O (racemic)	–	–	–	–	150	–
CN1Cc2cc(ccc2S(=O)(=O)C2CC2)NC(=O)N(CC2CC2)CCc2cccc(c2)C(Nc2ccc3c(N)ncc(F)c3c2)C1=O (racemic)	–	5	–	12	59	–
